These results are taken from ChEMBL document CHEMBL3774372, “Design, physico-chemical properties and biological evaluation of some new N-[(phenoxy)alkyl]- and N-{2-[2-(phenoxy)ethoxy]ethyl}aminoalkanols as anticonvulsant agents” (Bioorg Med Chem, 2016).

Calls of active or inactive are those of the source.

For orientation: ED50 means the dose at which the effect has come halfway, by size or by number of responders. One may read the TD50 as the dose at which the toxic effect under study appears in half of the subjects. A word on the IC50: it is the concentration needed to halve the response being measured.

The test system of series [1] is Mus musculus. Put plainly: Anticonvulsant activity in ip dosed mouse assessed as protection against maximal electric shock-induced seizures measured after […]. In kind it is functional.
Series [2] deals with Mus musculus. Description: Anticonvulsant activity in ip dosed mouse assessed as protection against maximal electric shock-induced seizures. In kind it is functional, organism-based. An outline of the steps: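 Compound suspended in 0.5% methylcellulose and given ip to mice; screening doses 30, 100 and 300 mg/kg, read at 0.25–4 h. Protection was defined as abolition of hindlimb tonic extension.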

In series [3] the test system is Mus musculus. Put plainly: Anticonvulsant activity in ip dosed mouse assessed as protection against subcutaneous pentylenetetrazol-induced seizures measured after […]. In kind it is functional.
Series [4] can be described thus: Neurotoxicity in ip dosed mouse after […] by rotarod test. In kind it is toxicity, organism-based. As to conditions: in vivo.
The nature of series [5]: Neurotoxicity in ip dosed mouse by rotarod test. In kind it is toxicity, organism-based. As to conditions: in vivo.
A short description of series [6]: Displacement of [3H]alpha,beta-MeATP from rat urinary bladder P2X receptor.
For series [7], the target named is Muscarinic acetylcholine receptor M5 (Homo sapiens, UniProt P08912). Put plainly: Displacement of [3H]4-DAMP from human recombinant muscarinic M5 receptor expressed in CHO cells. In kind it is cell-based. (Displacement assays read how much labelled ligand stays bound in the presence of the test substance.)
Sequence of Muscarinic acetylcholine receptor M5 (P08912 whole entry): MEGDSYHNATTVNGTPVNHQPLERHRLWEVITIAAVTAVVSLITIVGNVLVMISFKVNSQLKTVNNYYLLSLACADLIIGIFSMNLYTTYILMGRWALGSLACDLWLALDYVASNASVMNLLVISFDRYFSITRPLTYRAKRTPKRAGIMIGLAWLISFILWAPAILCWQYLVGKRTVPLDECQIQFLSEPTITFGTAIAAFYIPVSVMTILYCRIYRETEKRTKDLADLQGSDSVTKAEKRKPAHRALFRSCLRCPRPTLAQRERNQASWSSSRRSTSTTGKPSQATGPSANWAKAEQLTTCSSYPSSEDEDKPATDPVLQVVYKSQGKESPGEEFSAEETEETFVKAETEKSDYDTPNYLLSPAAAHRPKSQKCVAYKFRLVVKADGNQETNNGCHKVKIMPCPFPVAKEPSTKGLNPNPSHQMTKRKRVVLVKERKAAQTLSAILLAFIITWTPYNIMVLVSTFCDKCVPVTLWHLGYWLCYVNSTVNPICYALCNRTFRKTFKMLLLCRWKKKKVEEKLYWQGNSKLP
In series [8] the test system is Rattus norvegicus. Description: Neurotoxicity in rat at 30 mg/kg, po after […] by rotarod test. The note with it: in vivo. In kind it is toxicity, organism-based.
For series [9], the system named is Mus musculus. Put plainly: Neurotoxicity in mouse at 300 mg/kg, ip after 0.5 hrs by rotarod test. In kind it is toxicity, organism-based. As to conditions: in vivo. An outline of the steps:
(§1)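 Mice were dosed ip with compound suspended in 0.5% methylcellulose. Rotarod: a 1 in. knurled rod turning at 6 rpm. Neurotoxicity was scored as failure to stay on the rod for at least 1 min in each of three trials. Results are given as the number of animals affected out of the number tested.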
A general note: The rotarod test checks motor coordination on a turning rod.

The test system of series [10] is Mus musculus. Put plainly: Neurotoxicity in mouse at 100 mg/kg, ip after 0.5 hrs by rotarod test. The note with it: in vivo. In kind it is toxicity, organism-based. An outline of the steps:
as §1

In series [11] the test system is Rattus norvegicus. Description: Neurotoxicity in rat at 30 mg/kg, po after 0.5 hrs by rotarod test. In kind it is toxicity, organism-based. As to conditions: in vivo.
Series [12] concerns Mus musculus. Description: Neurotoxicity in mouse at 30 mg/kg, ip after 0.5 hrs by rotarod test. As to conditions: in vivo. In kind it is toxicity, organism-based. An outline of the steps:
as §1

In series [13] the test system is Rattus norvegicus. Description: Neurotoxicity in rat at 30 mg/kg, po after 1 hr by rotarod test. In kind it is toxicity, organism-based. The note with it: in vivo.
Series [14] deals with Rattus norvegicus. Put plainly: Neurotoxicity in rat at 30 mg/kg, ip after 4 hrs by rotarod test. In kind it is toxicity, organism-based. As to conditions: in vivo.
Series [15] deals with Rattus norvegicus. Put plainly: Neurotoxicity in rat at 30 mg/kg, po after 2 hrs by rotarod test. In kind it is toxicity, organism-based. As to conditions: in vivo.
For series [16], the system named is Mus musculus. Description: Neurotoxicity in mouse at 30 mg/kg, ip after 4 hrs by rotarod test. In kind it is toxicity, organism-based. As to conditions: in vivo. In outline:
as §1

For series [17], the system named is Rattus norvegicus. Put plainly: Neurotoxicity in rat at 30 mg/kg, po after 4 hrs by rotarod test. In kind it is toxicity, organism-based. The note with it: in vivo.
Series [18] deals with Rattus norvegicus. Description: Neurotoxicity in rat at 30 mg/kg, ip after 1 hr by rotarod test. In kind it is toxicity, organism-based. The note with it: in vivo.
For series [19], the system named is Rattus norvegicus. Description: Neurotoxicity in rat at 30 mg/kg, ip after 2 hrs by rotarod test. In kind it is toxicity, organism-based. As to conditions: in vivo.
Series [20] concerns Rattus norvegicus. Put plainly: Neurotoxicity in rat at 30 mg/kg, ip after 0.5 hrs by rotarod test. In kind it is toxicity, organism-based. The note with it: in vivo.
In series [21] the test system is Rattus norvegicus. Put plainly: Neurotoxicity in rat at 30 mg/kg, ip after […] by rotarod test. In kind it is toxicity, organism-based. The note with it: in vivo.
Series [22] concerns Mus musculus. Put plainly: Neurotoxicity in mouse at 30 mg/kg, ip after 2 hrs by rotarod test. In kind it is toxicity, organism-based. The note with it: in vivo.
Series [23] has as its system Mus musculus. Description: Neurotoxicity in mouse at 30 mg/kg, ip after 1 hr by rotarod test. In kind it is toxicity, organism-based. As to conditions: in vivo.
Series [24] deals with Mus musculus. Description: Anticonvulsant activity in mouse assessed as protection against 6 Hz psychomotor seizure at 100 mg/kg, ip after 4 hrs. In kind it is functional, organism-based. In outline:
(§2)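 Suspension in 0.5% methylcellulose given ip to mice; corneal stimulation with 0.2 ms monopolar rectangular pulses at 6 Hz for 3 s from a constant current device, mice restrained then released to observation cage. Protected if normal exploratory behaviour resumed within 10 s of stimulation. Scored as protected/tested, 4 mice per group.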

Series [25] deals with Mus musculus. Description: Neurotoxicity in mouse at 30 mg/kg, ip after […] by rotarod test. In kind it is toxicity, organism-based. The note with it: in vivo.
Series [26] has as its system Rattus norvegicus. Put plainly: Anticonvulsant activity in rat assessed as protection against maximal electric shock-induced seizures at 30 mg/kg, po measured after 2 hrs. In kind it is functional, organism-based. An outline of the steps: (§3)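 Rats dosed ip or orally as 0.5% methylcellulose suspension; maximal electroshock at listed time. Protection = abolition of hindlimb tonic extension; 4 rats per group, scored protected/tested.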

Series [27] deals with Rattus norvegicus. Description: Anticonvulsant activity in rat assessed as protection against maximal electric shock-induced seizures at 30 mg/kg, ip measured after 4 hrs. In kind it is functional, organism-based. In outline: as §3
The subject of series [28] is Mus musculus. Description: Anticonvulsant activity in mouse assessed as protection against maximal electric shock-induced seizures at 30 mg/kg, ip measured after 4 hrs. In kind it is functional, organism-based. In outline: (§4)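 Mice dosed ip with suspension in 0.5% methylcellulose; maximal electroshock applied at the listed time after dosing. Protection = abolition of hindlimb tonic extension component of seizure; reported as animals protected/animals tested.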

Series [29] has as its system Rattus norvegicus. Description: Anticonvulsant activity in rat assessed as protection against maximal electric shock-induced seizures at 30 mg/kg, po measured after […]. In kind it is functional, organism-based.
The subject of series [30] is Rattus norvegicus. Description: Anticonvulsant activity in rat assessed as protection against maximal electric shock-induced seizures at 30 mg/kg, po measured after 4 hrs. In kind it is functional, organism-based. An outline of the steps:
as §3

The subject of series [31] is Mus musculus. Put plainly: Anticonvulsant activity in mouse assessed as protection against maximal electric shock-induced seizures at 30 mg/kg, ip measured after 1 hr. In kind it is functional, organism-based. In outline: as §4
The subject of series [32] is Mus musculus. Put plainly: Neurotoxicity in mouse at 100 mg/kg, ip after 2 hrs by rotarod test. In kind it is toxicity, organism-based. As to conditions: in vivo. In outline: as §1
Series [33] concerns Mus musculus. Description: Anticonvulsant activity in mouse assessed as protection against maximal electric shock-induced seizures at 100 mg/kg, ip measured after […]. In kind it is functional, organism-based.
Series [34] concerns Rattus norvegicus. Description: Anticonvulsant activity in rat assessed as protection against maximal electric shock-induced seizures at 30 mg/kg, po measured after 1 hr. In kind it is functional, organism-based. In outline: as §3
Series [35] relates to Mus musculus. Put plainly: Anticonvulsant activity in mouse assessed as protection against maximal electric shock-induced seizures at 100 mg/kg, ip measured after 1 hr. In kind it is functional, organism-based. In outline: as §4
Series [36] concerns Rattus norvegicus. Description: Anticonvulsant activity in rat assessed as protection against maximal electric shock-induced seizures at 30 mg/kg, ip measured after 1 hr. In kind it is functional, organism-based. In outline:
as §3

Series [37] has as its system Rattus norvegicus. Description: Anticonvulsant activity in rat assessed as protection against maximal electric shock-induced seizures at 30 mg/kg, po measured after 0.5 hrs. In kind it is functional, organism-based. An outline of the steps:
as §3

The test system of series [38] is Mus musculus. Put plainly: Anticonvulsant activity in mouse assessed as protection against maximal electric shock-induced seizures at 100 mg/kg, ip measured after 4 hrs. In kind it is functional, organism-based. An outline of the steps:
as §4

Series [39] relates to Mus musculus. Put plainly: Neurotoxicity in mouse at 100 mg/kg, ip after 1 hr by rotarod test. In kind it is toxicity, organism-based. As to conditions: in vivo. An outline of the steps: as §1
Series [40] deals with Mus musculus. Description: Anticonvulsant activity in mouse assessed as protection against 6 Hz psychomotor seizure at 100 mg/kg, ip after 2 hrs. In kind it is functional, organism-based. An outline of the steps: as §2
Series [41] deals with Mus musculus. Description: Neurotoxicity in mouse at 100 mg/kg, ip after 4 hrs by rotarod test. In kind it is toxicity, organism-based. The note with it: in vivo. In outline:
as §1

Series [42] deals with Mus musculus. Description: Anticonvulsant activity in mouse assessed as protection against maximal electric shock-induced seizures at 100 mg/kg, ip measured after 0.5 hrs. In kind it is functional, organism-based. In outline:
as §4

Series [43] is described as follows: Displacement of [3H]TCP from rat cerebral cortex PCP receptor. In kind it is tissue-based. An outline of the steps:
(§5)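 Radioligand binding on rat cerebral cortex preparations: [35S]TBPS (GABA-gated Cl⁻ channel), [125I]apamin (SKCa), [3H]batrachotoxinin (Na⁺ site 2), [35S]dATPαS (P2Y), [3H]TCP (PCP), [3H]flunitrazepam (central BZD).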

Series [44] can be described thus: Displacement of [35S]dATPalpha S from rat cerebral cortex P2Y receptor. In kind it is tissue-based. In outline:
as §5

On to `Cc1cccc(C)c1OCCN[C@H](C)CO`, for which the results for the ED50 with Mus musculus [1] and in the series with Mus musculus [3] were 5.34 mg/kg and greater than 50 mg/kg, respectively. Moreover, the EC50 in the series on Mus musculus [2] came out at 5.34 mg/kg. The same compound returned a TD50 at […] in [4] of 29.5 mg/kg. In addition, in [5], the TD50 stood at 29.5 mg/kg.
Compound `Nc1ncnc2c1ncn2[C@@H]1O[C@H](COP(=O)(O)CP(=O)(O)OP(=O)(O)O)[C@@H](O)[C@H]1O` [DIPHOSPHOMETHYLPHOSPHONIC ACID ADENOSYL ESTER] gave an IC50 in series [6] of 1.9 nM.
On to `C[N+]1(C)CCC(OC(=O)C(c2ccccc2)c2ccccc2)CC1` [4-DAMP], for which the IC50 in [7] was 0.32 nM.
With `Cc1cccc(C)c1OCCOCCN[C@@H](C)CO.Cl`, the Activity result is “Non-toxic” in the series on Rattus norvegicus [8]; “Toxic” in the series with Mus musculus [9]; “Non-toxic” with Mus musculus [10]; “Non-toxic” in the series on Rattus norvegicus [11]; “Non-toxic” in the series with Mus musculus [12]; “Non-toxic” with Rattus norvegicus [13]. The Activity entry in the series with Rattus norvegicus [14], in the series with Rattus norvegicus [15], in the series with Mus musculus [16], in the series on Rattus norvegicus [17], in the series with Rattus norvegicus [18] and with Rattus norvegicus [19] was “Non-toxic” in each case. The Activity result in the series with Rattus norvegicus [20], with Rattus norvegicus [21] and in the series with Mus musculus [22] was “Non-toxic” throughout.
As for `Cc1cccc(OCCCN2CCCC(O)C2)c1C` (stereo unspecified), the Activity result with Mus musculus [23], with Rattus norvegicus [8], in the series on Mus musculus [25], in the series on Rattus norvegicus [11], with Mus musculus [12] and with Rattus norvegicus [13] was “Non-toxic” throughout. For the same compound, the Activity entry in the series on Rattus norvegicus [14], in the series with Rattus norvegicus [15], with Mus musculus [32], in the series with Mus musculus [16], in the series on Rattus norvegicus [17] and in the series with Mus musculus [39] was “Non-toxic” each time. Moreover, the Activity entry with Rattus norvegicus [18], in the series with Rattus norvegicus [19], in the series with Mus musculus [41], with Rattus norvegicus [20] and in the series with Rattus norvegicus [21] was “Non-toxic” in each case. Also, the outcome in the series on Mus musculus [24], with Rattus norvegicus [26], in the series with Rattus norvegicus [27], with Mus musculus [28], in the series with Rattus norvegicus [29] and in the series on Rattus norvegicus [30] was inactive. The outcome in the series with Mus musculus [31], with Rattus norvegicus [34], in the series on Rattus norvegicus [36], in the series with Rattus norvegicus [37], with Mus musculus [38] and in the series with Mus musculus [40] was inactive. Moreover, the result with Mus musculus [33], in the series with Mus musculus [35] and with Mus musculus [42] was Active.
As for `C[C@]12N[C@H](Cc3ccccc31)c1ccccc12` [DIZOCILPINE], the IC50 in series [43] stood at 4.6 nM.
In the case of `Nc1ncnc2c1ncn2[C@@H]1O[C@H](COP(O)(=S)OP(=O)(O)OP(=O)(O)O)[C@@H](O)[C@H]1O` (stereo partly specified), in [44], the half-inhibitory concentration (IC50) was determined as 29 nM.
